Hits are enriched below; roughly 3.1% of the tested compounds scored in any of these assays.
VIM-2 inhibitor – blocks Pseudomonas aeruginosa VIM-2 metallo-beta-lactamase; purified VIM-2, nitrocefin hydrolysis, epi-absorbance fluorescence; hit rate 0.89% among 290,000; inhibition, % at 5.6 µM;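 active means inhibition above the mean of all tested compounds plus 3 SD, cutoff set per screening run, cut at about 7.5% in these data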;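 further: red hydrolysis product quenches plate fluorescence so inhibitors raise well fluorescence; 0% = enzyme with DMSO and 100% = DMSO without enzyme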
NS3 helicase inh – blocks Hepatitis C virus NS3 helicase unwinding; NS3 helicase DNA unwinding, Cy5 molecular beacon fluorescence; inhibition, % at 10.9 µM; hit rate 0.56% among 290,000; AID 1800;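 active means inhibition above the mean of all tested compounds plus 3 SD, set per campaign, cut at about 35% in these data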;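 further: 0% = DMSO wells and 100% = thioflavine S control wells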
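Assay system: hepatitis C virus NS3 helicase domain fragment enzyme. Also added: annealed dual-labelled DNA beacon duplex, ATP-started. Timing: 1 h reaction at 25 °C, ATP-initiated. Technique: Cy5 fluorescence at 0 and 60 min, beacon hairpin quenching. Evaluation: % inhibition of unwinding. Replication: one well per compound.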
core dimer inh – HCV core protein dimerization inhibition. TR-FRET GST/Flag-core106 dimerization, 1536-well. AID 1899. hit rate 0.33% among 300,000. inhibition, % at 5 µM;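 active means inhibition above the mean of all tested compounds plus 3 SD, set per screening campaign, cut at about 45% in these data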
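test system = GST/Flag-tagged HCV core106 proteins | probe or stimulus = Eu donor and XL665 acceptor anti-tag antibodies | times = compound-protein-antibody incubation 4 h at 22.5 °C | signal = TR-FRET, excitation 340 nm, emission 617 and 671 nm | measure = percent inhibition of core106 dimerization signal | controls = wells lacking GST-core106 and wells with excess unlabelled core106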
IMP-1 inhibitor – inhibitors of Pseudomonas aeruginosa IMP-1 metallo-beta-lactamase | purified IMP-1, nitrocefin hydrolysis, epi-absorbance fluorescence | inhibition, % at 5.6 µM | hit rate 0.45% among 290,000 | AID 1556;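 active means inhibition above the mean plus 3 SD of all compounds in the same screening run, cut at about 4.5% in these data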;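 further: 0% = IMP-1 with DMSO and 100% = DMSO wells lacking enzyme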
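System: purified IMP-1; amount: IMP-1 0.2 nM before substrate addition; compound: single dose, 5.6 µM; times: 25 °C, 15 min preincubation, 25 min reaction; signal: Epi-absorbance via hydrolysed-nitrocefin quenching of white-plate fluorescence, 480/530 nm, EDTA stop; benchmarks: DMSO with and without IMP-1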
SUMO HTRF inh – SUMOylation inhibition | P63279 | HTRF SUMOylation assay, SAE1/SAE2 + UBC9, in vitro | inhibition, % at 35 µM | hit rate 0.36% among 290,000 | AID 2006; in the data active means inhibition above about 50%, passing the limit was not always enough
Target sequence (P63279 whole entry, looked up): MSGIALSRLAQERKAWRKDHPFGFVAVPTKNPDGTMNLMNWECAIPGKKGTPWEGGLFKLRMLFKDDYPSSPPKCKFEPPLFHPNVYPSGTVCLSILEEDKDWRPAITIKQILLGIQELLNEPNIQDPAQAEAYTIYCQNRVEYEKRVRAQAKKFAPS
PHOSPHO1 block – PHOSPHO1 (human) inhibition. inhibition, % at 13.3 µM. recombinant PHOSPHO1, absorbance phosphatase assay. hit rate 1.1% among 290,000. AID 1565. Q8TCT1; in the data active means inhibition above about 60%
Target sequence (Q8TCT1 whole entry, looked up): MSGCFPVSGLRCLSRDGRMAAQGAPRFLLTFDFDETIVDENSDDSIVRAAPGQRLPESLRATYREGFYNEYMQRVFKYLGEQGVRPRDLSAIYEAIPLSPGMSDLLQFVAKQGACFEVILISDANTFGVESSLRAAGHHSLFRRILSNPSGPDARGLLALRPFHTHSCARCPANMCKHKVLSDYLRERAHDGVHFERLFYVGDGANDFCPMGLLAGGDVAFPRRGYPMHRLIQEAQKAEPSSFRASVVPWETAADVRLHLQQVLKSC
Starred values were filed as active, the others as inactive; · = no result given.

SMILES | VIM-2 inhibitor | NS3 helicase inh | core dimer inh | IMP-1 inhibitor | SUMO HTRF inh | PHOSPHO1 block
Nc1c(-c2ccc(Cl)cc2)cnn1-c1cccc([N+](=O)[O-])c1 | -6 | -6 | -2 | 0 | 9 | 44
NC(=O)c1c(NC(=O)C2c3ccccc3Oc3ccccc32)sc2c1CCCCC2 | -3 | 26 | 50* | -2 | 1 | 2
COc1ccccc1N1CCN(C(=O)CCCn2nc(C)c([N+](=O)[O-])c2C)CC1 | -3 | -1 | -2 | -2 | 3 | 32
O=C(O)c1[nH]c2ccccc2c1-c1ccccc1 | 2 | 9 | 2 | -3 | 13 | 4
Cc1cc(C)n(CC(=O)N/N=C/c2ccc(C)o2)n1 | -3 | 1 | -4 | -3 | 9 | 62*
O=[N+]([O-])c1ccc(Cl)c2c1C1C=CCC1C(c1ccccn1)N2 (stereo unspecified) | -1 | 22 | 58* | 0 | 22 | 8
O=C(Cc1c(F)cccc1Cl)N1CCN(S(=O)(=O)c2cccc(F)c2)CC1 | · | · | 2 | · | · | ·
O=C(NCc1nnc2c3ccccc3c(-c3ccccc3)nn12)c1ccc(Cl)cc1 | 0 | -19 | 18 | -4 | -17 | 5
S=c1[nH]nc(-c2ccccc2Cl)n1Cc1ccccc1 | 1 | 1 | 2 | -3 | -4 | 37
CC(C)N(Cc1cnn(C)c1)C(=O)C1CCC(=O)N(CCc2cccc(F)c2)C1 (stereo unspecified) | 3 | 16 | · | 1 | -2 | 61*
CC1(C)CC(=O)C2=C(C1)Nc1[nH]c(=S)[nH]c(=O)c1C2c1ccccc1 (stereo unspecified) | -4 | 23 | 2 | -3 | 53 | 96*
CC(NC(=O)C(Cc1ccccc1)n1cccc1)c1ccccc1 (stereo unspecified) | -3 | 1 | 3 | -3 | 10 | 23
Nn1c(SCC(=O)NC(=O)NCc2ccco2)nnc1-c1ccc(OC(F)F)cc1 | 0 | 2 | 79* | -3 | 13 | 93*
NC(=O)Cn1cc(/C=N/NC(=O)c2ccc(Cn3cc(Cl)cn3)o2)c(-c2ccccc2)n1 | -4 | -12 | · | -2 | 15 | 22
CC1CN(C(=O)COc2coc(CN3CCc4ccccc4C3)cc2=O)CC(C)O1 (stereo unspecified) | · | · | -1 | · | · | ·
CCCN(CC(=O)Nc1ccccc1C)C(=O)CC(NC(=O)c1ccccc1)c1ccccc1 (stereo unspecified) | · | · | 4 | · | · | ·
S=c1[nH]ncn2c1cc1oc3ccccc3c12 | -1 | -2 | 64* | -4 | 11 | -141
Cc1ccc(-n2c(-c3cc(C)n(C)n3)n[nH]c2=S)cc1 | -3 | 0 | -1 | -2 | 19 | 46
Cn1cccc1CC(=O)N/N=C/C=C/c1ccco1 | -6 | 18 | 38 | -2 | 80* | -11
CCC(=O)N(CCC1(c2ccccc2OC)CCOC(C(C)C)C1)Cc1ccco1 (stereo unspecified) | -1 | 2 | 7 | -2 | 4 | 16
COc1ccc2[nH]cc(CCNC(=O)Nc3ccccc3)c2c1 | 0 | -13 | -9 | -2 | 7 | ·
O=c1c2ccccc2nc(-c2ccccc2)n1CCCn1ccnc1 | 0 | 3 | -6 | -5 | 10 | 25
COc1ccc(Cl)cc1-n1c(N)c(C(N)=O)sc1=S | 0 | 6 | -1 | 1 | 17 | 100*
N=c1c(C(=O)NCc2ccco2)cc2c(=O)n3ccccc3nc2n1CCc1ccccc1 | 0 | -5 | 52* | -3 | 41 | 11
O=C(N/N=C/c1ccccc1F)c1cc2c(ccc3ccccc32)o1 | -1 | -16 | 7 | 5.0* | 26 | 8
SMILES | VIM-2 inhibitor | NS3 helicase inh | core dimer inh | IMP-1 inhibitor | SUMO HTRF inh | PHOSPHO1 block
CC(C)(C)NC(=O)CN(C(=O)CCC(=O)Nc1nccs1)c1cccc(C(F)(F)F)c1 | -4 | -1 | 4 | -3 | -6 | 60*
O=c1cc(-c2ccco2)oc2c1ccc1ccccc12 | 0 | 5 | 21 | -2 | 14 | 23
Cc1nn(C)c(-c2n[nH]c(=S)n2-c2ccccc2)c1Cl | 4 | -11 | 0 | -2 | 3 | 14
CCN(CC)S(=O)(=O)c1cccc(C(=O)N/N=C2\CCCC(=O)C2)c1 | 4 | 3 | -1 | 5.8* | 3 | 25
COc1ccc(N(C)S(=O)(=O)c2cccc(C(=O)N(C)Cc3ccc(C)o3)c2)cc1 | -7 | -7 | -8 | -3 | 3 | -3
CN(C)Cc1c(O)ccc2c1O/C(=C\C=C\c1ccccc1)C2=O | -2 | 13 | -6 | 3 | 19 | 16
CCn1c(COc2ccccc2)nnc1SCC(=O)CC(=O)Nc1ccccc1OC | -2 | 8 | 2 | -3 | 32 | 92*
COC(=O)c1ccc(CSc2nc3ccccc3c(=O)n2-c2ccc(OC)c(OC)c2)o1 | -3 | 0 | 13 | -5 | -7 | 24
CCN(CC)C(=O)CSc1nnc(-c2ccccc2)n1N | 0 | 3 | 1 | -2 | 16 | 9
CC(=O)c1cccc(NC(=S)Nc2cccc3ccccc23)c1 | -4 | 13 | 0 | -2 | 95 | 11
C/C(=N/NC(=O)CNC(=O)c1cccnc1)c1ccc(Cl)c(Cl)c1 | -1 | 9 | 5 | -3 | 14 | 38
CC(C)Cc1nc(S(=O)(=O)c2ccc(Cl)cc2)c(N2CCOCC2)o1 | 0 | 1 | -1 | -3 | 1 | 24
O=C(CCN1C(=O)C2C3C=CC(C4CC34)C2C1=O)Nc1ccc(Cl)cc1O (stereo unspecified) | -3 | 9 | -1 | 13* | 1 | 19
O=C(Nc1ccc(C(=O)Nc2ccccc2Cl)cc1)c1cccnc1 | -5 | -4 | · | -2 | 8 | 22
O=C(CSc1nnc(-c2ccc(F)cc2)o1)c1ccc2c(c1)OCCO2 | -4 | -9 | -6 | -1 | 0 | -3
OCCSc1nc(-c2cccnc2)nc2ccccc12 | 7.7* | -2 | 4 | -2 | 4 | 20
O=c1c2c3c(sc2n2cnnc2n1Cc1ccccc1)CN(Cc1ccccc1)CC3 | 1 | -29 | 51* | -2 | 16 | 7
Cc1ccc(C(=O)CSc2n[nH]c(C)n2)cc1 | 0 | 3 | -4 | -3 | 10 | 92*
COCCN(CCOC)S(=O)(=O)c1ccc(C(=O)Nc2c(C)n(C)n(-c3ccccc3)c2=O)cc1 | -2 | 6 | -5 | -2 | 5 | 20

Assay outcomes (PubChem)
